Measured values published in ChEMBL document CHEMBL4251591, “Primaquine hybrids as promising antimycobacterial and antimalarial agents” (Eur J Med Chem, 2018).
In brackets after ≈: the same amount, converted by molar mass.

Tests used:
HEK293 = test: Cytotoxicity against human HEK293 cells; type: cell-based
[1] = system: Mycobacterium avium complex sp.; test: Antimycobacterial activity against Mycobacterium avium complex CIT19/06 clinical isolate after 5 days by Alamar Blue assay; type: functional; settings: CIT19/06, 120 h
[2] = system: Mycobacterium tuberculosis; test: Antimycobacterial activity against Mycobacterium tuberculosis H37Ra ATCC 25177 after 7 days by Alamar Blue assay; type: functional; settings: H37Ra ATCC 25177, 168 h
How it was run: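 Log-phase culture washed and resuspended in supplemented Middlebrook 7H9GC broth, adjusted to McFarland No. 1, then diluted 1:20. Equal volumes of culture and DMSO-prepared compound dilutions were tested in duplicate for 7 days. 10% AlamarBlue was added, with 570/600 nm readings for background and after 24 h reincubation. Blue meant no growth, pink meant growth. MIC was the lowest concentration without visible growth.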

Mycobacterium avium = test: Antimycobacterial activity against Mycobacterium avium subsp. paratuberculosis CIT03 clinical isolate after 11 days by Alamar Blue assay; type: functional; settings: CIT03, 264 h

SMILES | IC50 (HEK293) [mg/L] | MIC [1] [mg/L] | MIC [2] [mg/L] | MIC (Mycobacterium avium) [mg/L]
COc1cc(NC(C)CCCNC(=O)Nc2ccc(C(F)(F)F)cc2)c2ncccc2c1 (stereo not drawn) | 200 (≈ 448 µM) | 16 (≈ 35.8 µM) | 4 (≈ 8.96 µM) | 8 (≈ 17.9 µM)
COc1cc(NC(C)CCCNC(=O)Nc2ccc(Br)cc2)c2ncccc2c1 (stereo not drawn) | 200 (≈ 437 µM) | 16 (≈ 35 µM) | 8 (≈ 17.5 µM) | 16 (≈ 35 µM)
